Activity calls are given as the source filed them. The rule behind the calls is not given here.
Columns and labels:
Homo sapiens = species: Homo sapiens; test: Selectivity ratio of UD15 to IC50 of Nav1.3 (unknown origin) expressed in HEK293 cells; assay type: cell-based
[1] = target: T1, Sodium channel protein type 3 subunit alpha (Homo sapiens, UniProt Q9NY46); test: Inhibition of Nav1.3 (unknown origin) expressed in HEK293 cells assessed as 15% inhibition of sodium current incubated for 3 to 3.5 mins by electrophysiology assay; assay type: cell-based
Summary of the method: (§1)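 HEK293 cells stably expressing NaV1.3, grown in DMEM-F12 with 10% FBS at 37 °C, dissociated at 50–70% confluency; IonWorksHT planar patch clamp at 21–23 °C, amphotericin perforated access; intracellular K-gluconate 100, KCl 40, MgCl2 3.2, EGTA 3, HEPES 5 mM, pH 7.3.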
Target sequence in this assay (Q9NY46 whole entry, looked up): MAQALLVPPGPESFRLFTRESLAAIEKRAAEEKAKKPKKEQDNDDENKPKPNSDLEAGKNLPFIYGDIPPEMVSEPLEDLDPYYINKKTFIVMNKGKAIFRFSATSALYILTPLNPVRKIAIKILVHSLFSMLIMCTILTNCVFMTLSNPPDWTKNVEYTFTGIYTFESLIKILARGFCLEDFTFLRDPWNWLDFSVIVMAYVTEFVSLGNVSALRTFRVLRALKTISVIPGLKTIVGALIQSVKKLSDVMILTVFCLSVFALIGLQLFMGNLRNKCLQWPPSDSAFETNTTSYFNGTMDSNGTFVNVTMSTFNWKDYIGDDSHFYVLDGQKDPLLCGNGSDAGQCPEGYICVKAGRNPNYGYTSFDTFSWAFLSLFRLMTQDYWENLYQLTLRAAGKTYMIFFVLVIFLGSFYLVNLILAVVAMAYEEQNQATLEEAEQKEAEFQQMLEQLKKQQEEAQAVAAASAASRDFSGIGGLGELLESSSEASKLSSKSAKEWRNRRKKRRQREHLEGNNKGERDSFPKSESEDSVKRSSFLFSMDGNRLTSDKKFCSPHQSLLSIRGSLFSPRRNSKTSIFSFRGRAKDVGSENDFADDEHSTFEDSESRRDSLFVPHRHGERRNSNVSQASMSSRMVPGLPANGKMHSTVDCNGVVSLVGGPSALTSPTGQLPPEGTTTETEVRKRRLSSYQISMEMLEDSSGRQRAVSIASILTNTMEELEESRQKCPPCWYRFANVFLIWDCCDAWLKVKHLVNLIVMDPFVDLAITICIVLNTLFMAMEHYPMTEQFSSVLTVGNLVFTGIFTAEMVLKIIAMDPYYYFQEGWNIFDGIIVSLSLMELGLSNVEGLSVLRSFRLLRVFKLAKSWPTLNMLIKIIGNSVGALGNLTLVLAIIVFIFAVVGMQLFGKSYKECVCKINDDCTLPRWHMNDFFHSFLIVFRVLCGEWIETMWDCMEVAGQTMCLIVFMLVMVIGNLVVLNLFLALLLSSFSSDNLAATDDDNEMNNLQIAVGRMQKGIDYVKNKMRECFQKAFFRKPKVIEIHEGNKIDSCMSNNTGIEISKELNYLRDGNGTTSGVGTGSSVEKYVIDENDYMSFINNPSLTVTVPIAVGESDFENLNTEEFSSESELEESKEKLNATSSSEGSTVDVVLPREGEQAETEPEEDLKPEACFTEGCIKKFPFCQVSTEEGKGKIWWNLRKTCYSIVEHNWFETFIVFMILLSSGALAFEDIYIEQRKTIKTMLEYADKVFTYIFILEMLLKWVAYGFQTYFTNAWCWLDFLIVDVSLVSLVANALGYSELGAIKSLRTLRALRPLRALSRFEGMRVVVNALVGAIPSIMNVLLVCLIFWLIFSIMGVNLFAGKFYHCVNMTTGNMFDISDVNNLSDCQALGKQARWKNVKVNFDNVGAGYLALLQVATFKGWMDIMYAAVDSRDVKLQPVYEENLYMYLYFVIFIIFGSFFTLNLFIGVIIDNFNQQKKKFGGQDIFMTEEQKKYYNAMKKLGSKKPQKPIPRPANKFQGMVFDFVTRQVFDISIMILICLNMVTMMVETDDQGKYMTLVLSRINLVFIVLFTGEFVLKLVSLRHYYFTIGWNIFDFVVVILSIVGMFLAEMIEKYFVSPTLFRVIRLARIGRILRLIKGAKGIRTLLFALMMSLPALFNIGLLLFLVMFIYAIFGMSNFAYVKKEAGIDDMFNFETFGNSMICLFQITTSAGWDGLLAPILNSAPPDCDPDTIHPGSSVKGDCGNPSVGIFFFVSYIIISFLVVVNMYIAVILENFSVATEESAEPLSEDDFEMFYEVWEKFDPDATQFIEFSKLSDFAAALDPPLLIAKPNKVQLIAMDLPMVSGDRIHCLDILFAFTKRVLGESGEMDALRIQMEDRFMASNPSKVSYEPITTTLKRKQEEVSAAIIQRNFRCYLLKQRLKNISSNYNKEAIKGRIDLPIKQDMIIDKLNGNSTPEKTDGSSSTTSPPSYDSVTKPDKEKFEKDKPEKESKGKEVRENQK

[2] = target: Voltage-gated inwardly rectifying potassium channel KCNH2 (Homo sapiens, UniProt Q12809); test: Inhibition of human ERG; settings: for inhibition (INH): human
[3] = target: T1, Sodium channel protein type 3 subunit alpha; test: Inhibition of Nav1.3 (unknown origin) expressed in HEK293 cells assessed as inhibition of sodium current incubated for 3 to 3.5 mins by electrophysiology assay; assay type: cell-based; summary of the method: as §1
Target sequence in this assay (Q9NY46 whole entry): as the sequence (Q9NY46 whole entry, looked up) above

[4] = Fraction unbound in rat brain; assay type: ADME, tissue-based
[5] = Fraction unbound in rat plasma; assay type: ADME, cell-free
Rattus norvegicus = test: Antinociceptive activity in rat model of chronic constriction injury-induced neuropathic pain assessed as inhibition of CCI-induced mechanical allodynia at 30 mg/kg, po BID administered 22 days post surgery and measured on day 1, 6 and 8; assay type: functional, organism-based
Summary of the method: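 Chronic constriction injury model of neuropathic pain. Dosed orally twice daily as the positive-control arm of a study that also tested 0.5 and 5 mg/kg oral BID groups. Dosing started during day 22. Mechanical allodynia was measured on dosing days 1, 6 and 8.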

[6] = Oral bioavailability in rat at 3 mg/kg; assay type: ADME, organism-based; settings: in vivo
[7] = Total blood clearance in rat blood at 0.5 mg/kg, iv; assay type: ADME, organism-based
[8] = Ratio of drug level in brain to blood in rat; assay type: ADME, tissue-based; settings: read-out: Kbb
[9] = Fraction unbound in rat blood; assay type: ADME, tissue-based

Sequence of Voltage-gated inwardly rectifying potassium channel KCNH2 (Q12809 whole entry): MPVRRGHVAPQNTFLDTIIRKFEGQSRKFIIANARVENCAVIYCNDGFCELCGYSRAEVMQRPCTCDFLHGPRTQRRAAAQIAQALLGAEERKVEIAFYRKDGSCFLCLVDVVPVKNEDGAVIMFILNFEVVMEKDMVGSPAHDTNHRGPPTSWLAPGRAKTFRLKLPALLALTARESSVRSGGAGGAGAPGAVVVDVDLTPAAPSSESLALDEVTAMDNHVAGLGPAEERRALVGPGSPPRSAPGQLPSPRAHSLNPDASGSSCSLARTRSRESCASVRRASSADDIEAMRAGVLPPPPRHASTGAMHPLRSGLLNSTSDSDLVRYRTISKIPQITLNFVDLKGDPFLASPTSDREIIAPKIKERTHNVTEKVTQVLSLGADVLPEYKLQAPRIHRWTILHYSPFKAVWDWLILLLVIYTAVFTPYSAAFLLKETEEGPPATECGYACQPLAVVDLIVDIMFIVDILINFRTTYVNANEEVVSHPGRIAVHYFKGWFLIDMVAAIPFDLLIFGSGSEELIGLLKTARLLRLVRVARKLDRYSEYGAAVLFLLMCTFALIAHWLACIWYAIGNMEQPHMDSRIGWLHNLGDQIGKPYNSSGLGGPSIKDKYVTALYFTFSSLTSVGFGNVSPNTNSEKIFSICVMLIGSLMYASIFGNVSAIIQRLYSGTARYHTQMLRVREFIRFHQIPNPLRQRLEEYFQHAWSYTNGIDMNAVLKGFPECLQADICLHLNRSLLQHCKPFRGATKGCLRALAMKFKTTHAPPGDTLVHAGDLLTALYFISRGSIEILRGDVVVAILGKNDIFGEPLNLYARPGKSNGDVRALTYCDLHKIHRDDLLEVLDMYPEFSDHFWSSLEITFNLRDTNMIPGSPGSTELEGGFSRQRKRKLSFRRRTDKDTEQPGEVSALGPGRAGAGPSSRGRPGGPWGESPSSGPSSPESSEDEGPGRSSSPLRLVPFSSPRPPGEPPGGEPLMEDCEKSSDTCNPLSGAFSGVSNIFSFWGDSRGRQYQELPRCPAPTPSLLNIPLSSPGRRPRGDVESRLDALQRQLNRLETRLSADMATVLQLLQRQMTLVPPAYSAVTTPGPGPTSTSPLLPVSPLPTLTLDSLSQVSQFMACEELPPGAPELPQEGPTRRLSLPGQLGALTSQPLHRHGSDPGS

In the case of NC(=O)[C@@H]1CC[C@H](c2ccc(Oc3cccc(F)c3)cc2)N1, the Selectivity ratio (Homo sapiens) is reported as 29, the log(activity) [1] is reported as -5.5 and the IC50 [2] is reported as 7.94 µM. For the same compound, the IC50 [3] was 100 µM.

For C[C@H](NC1CCOc2cc(OCc3ccccc3F)ccc21)C(N)=O (some centres not stated), the IC50 [3] was over 79.4 µM.

O=C1CN(Cc2ccc(OCc3ccccc3F)cc2)CCN1 showed an IC50 [3] of over 79.4 µM.

In the case of NC(=O)CNC1CCc2cc(OCc3ccccc3F)ccc21 (configuration not stated), the Selectivity ratio (Homo sapiens) is reported as 1.3, the log(activity) [1] is reported as -5.5 and the “inhibition (INH)” value [2] is reported as “Active”. The IC50 [3] was 31.6 µM.

With NC(=O)CN1Cc2ccc(OCc3ccccc3F)cc2C1 the IC50 [3] was over 100 µM.

For NC(=O)CN1CCCc2cc(OCc3ccccc3F)ccc2C1, the IC50 [3] was over 79.4 µM.

O=C1NCCC1NCc1ccc(OCc2ccccc2F)cc1 (configuration not stated) gave a Selectivity ratio (Homo sapiens) of 8, a log(activity) [1] of -4.8 and an IC50 [3] of 126 µM.

NC(=O)[C@@H]1CSc2cc(OCc3ccccc3F)ccc2CN1 gave a log(activity) [1] of -4.7 and an IC50 [3] of over 100 µM.

CN1[C@@H](c2ccc(OCc3ccccc3F)cc2)CC[C@H]1C(N)=O gave a Selectivity ratio (Homo sapiens) of 2, a log(activity) [1] of -4.4 and an IC50 [2] of 50.1 µM. It also gave an IC50 [3] of over 100 µM.

Compound NC(=O)[C@@H]1CC[C@H](c2ccc(OCc3ccccc3F)cc2F)N1 has a fraction unbound [4] of 0.009, a Selectivity ratio (Homo sapiens) of 42 and a log(activity) [1] of -5.6. The IC50 [2] was 12.6 µM and the IC50 [3] was over 100 µM.

For NC(=O)[C@@H]1CC[C@H](c2cccc(Oc3ccccc3)c2)N1, the log(activity) [1] was -4.7, the IC50 [2] was 63.1 µM and the IC50 [3] was over 100 µM.

In the case of NC(=O)C1Cc2cc(OCc3ccccc3F)ccc2CN1 (configuration not stated), the Selectivity ratio (Homo sapiens) is reported as 1.3, the log(activity) [1] is reported as -4.8 and the IC50 [3] is reported as 20 µM.

NC(=O)[C@@H]1CC[C@H](c2ccc(Oc3ccc(F)cc3)cc2)N1 showed a fraction unbound [4] of 0.016, a fraction unbound [5] of 0.11 and a log(activity) [1] of -5.3. For the same compound, the IC50 [2] was 5.01 µM and the IC50 [3] was over 100 µM.

Work on N#Cc1cc([C@H]2CC[C@@H](C(N)=O)N2)ccc1OCc1ccccc1F yielded a log(activity) [1] of -4.8 and an IC50 [3] of over 50.1 µM.

Work on CC(C(N)=O)N1CCOc2cc(OCc3ccccc3F)ccc2C1 (configuration not stated) yielded a log(activity) [1] of -4.6 and an IC50 [3] of over 63.1 µM.

In the case of NCC1(CC(=O)O)CCCCC1, the Activity (Rattus norvegicus) is reported as “Active”.

For NC(=O)[C@H]1CC[C@H](c2ccc(OCc3ccccc3F)cc2)N1, the log(activity) [1] was -5.4, the IC50 [2] was 6.31 µM and the IC50 [3] was over 79.4 µM.

For NC(=O)[C@H]1CCC[C@@H](c2ccc(OCc3cccc(F)c3)cc2)N1 (stereo in doubt), the Selectivity ratio (Homo sapiens) was 11, the log(activity) [1] was -5.4 and the IC50 [2] was 3.16 µM. It also gave an IC50 [3] of 39.8 µM.

For NC(=O)[C@@H]1CCC[C@H](c2ccc(OCc3cccc(F)c3)cc2)N1 (stereo in doubt), the fraction unbound [4] was 0.01, the fraction unbound [5] was 0.04 and the Selectivity ratio (Homo sapiens) was 7. For the same compound, the log(activity) [1] was -5.4, the IC50 [2] was 31.6 µM and the IC50 [3] was 39.8 µM.

For C[C@@H](C(N)=O)N1CCCC1c1ccc(OCc2ccccc2F)cc1 (some centres not stated) [listing 1 of 2 here], the Selectivity ratio (Homo sapiens) was 14 and the log(activity) [1] was -5.5.

With NC(=O)[C@@H]1CCCN1Cc1ccc(OCc2ccccc2F)cc1 the Selectivity ratio (Homo sapiens) was 64, the log(activity) [1] was -5.8 and the “inhibition (INH)” value [2] was “Active”. The IC50 [3] was 79.4 µM.

In the case of NC(=O)[C@@H]1CC[C@H](c2ccc(OCc3ccccc3)cc2)N1, the Selectivity ratio (Homo sapiens) is reported as 37, the log(activity) [1] is reported as -5.6 and the IC50 [2] is reported as 7.94 µM. The IC50 [3] was over 63.1 µM.

Compound COc1cc([C@H]2CC[C@@H](C(N)=O)N2)ccc1OCc1ccccc1F has a fraction unbound [4] of 0.033, a Selectivity ratio (Homo sapiens) of 10 and a log(activity) [1] of -5.2. For the same compound, the IC50 [2] was 3.98 µM and the IC50 [3] was 63.1 µM.

C[C@@H](Oc1ccc([C@H]2CC[C@@H](C(N)=O)N2)cc1)c1ccccc1 showed a Selectivity ratio (Homo sapiens) of 9, a log(activity) [1] of -5.5 and an IC50 [2] of 3.98 µM. The IC50 [3] was 31.6 µM.

In the case of C[C@H](NC1CCCc2cc(OCc3ccccc3F)ccc21)C(N)=O (some centres not stated), the Selectivity ratio (Homo sapiens) is reported as 24, the log(activity) [1] is reported as -5.6 and the “inhibition (INH)” value [2] is reported as “Active”. The IC50 [3] was 63.1 µM.

Compound NC(=O)[C@@H]1CC[C@H](c2ccc(Oc3ccccc3)cc2)N1 has a bioavailability [6] of 25%, a clearance [7] of 40 mL/min/kg and a Kp [8] of 4.8. For the same compound, the Selectivity ratio (Homo sapiens) was 31, the log(activity) [1] was -5.4 and the IC50 [2] was 12.6 µM. It also gave an IC50 [3] of 100 µM.

N#Cc1cccc(COc2ccc([C@H]3CC[C@@H](C(N)=O)N3)cc2)c1 showed a log(activity) [1] of -5.2 and an IC50 [3] of over 63.1 µM.

C[C@@H](C(N)=O)N1CCCC1c1ccc(OCc2ccccc2F)cc1 (single isomer, unassigned; isomer 2) [listing 1 of 2 here] gave a Selectivity ratio (Homo sapiens) of 29 and a log(activity) [1] of -5.9.

Work on NC(=O)[C@H]1CC[C@@H](c2ccc(OCc3ccccc3F)cc2)N1 yielded a log(activity) [1] of -5.4, an IC50 [2] of 10 µM and an IC50 [3] of 63.1 µM.

In the case of CNC(=O)[C@@H]1CC[C@H](c2ccc(OCc3ccccc3F)cc2)N1, the fraction unbound [4] is reported as 0.015, the log(activity) [1] is reported as -5.3 and the IC50 [2] is reported as 25.1 µM. For the same compound, the IC50 [3] was over 63.1 µM.

N#Cc1ccc(COc2ccc([C@H]3CC[C@@H](C(N)=O)N3)cc2)cc1 showed a log(activity) [1] of -5, an IC50 [2] of 7.94 µM and an IC50 [3] of over 63.1 µM.

For NC(=O)CNCc1ccc(OCc2ccccc2F)cc1, the Selectivity ratio (Homo sapiens) was 11, the log(activity) [1] was -5.4 and the IC50 [3] was 50.1 µM.

For N#Cc1ccccc1Oc1ccc([C@H]2CC[C@@H](C(N)=O)N2)cc1, the fraction unbound [4] was 0.076, the log(activity) [1] was -4.6 and the IC50 [2] was 3.98 µM. The IC50 [3] was over 100 µM and the fraction unbound [9] was 0.12.

Compound NC(=O)[C@@H]1CC[C@@H](c2ccc(OCc3ccccc3F)cc2)N1 has a log(activity) [1] of -5.5, an IC50 [2] of 5.01 µM and an IC50 [3] of 100 µM.

Compound NC(=O)[C@@H]1CC[C@H](c2ccc(OCc3ccc(F)cc3)cc2)N1 has a bioavailability [6] of 31%, a clearance [7] of 91 mL/min/kg and a Kp [8] of 3.5. For the same compound, the log(activity) [1] was -5, the IC50 [2] was 7.94 µM and the IC50 [3] was over 63.1 µM.

For NC(=O)[C@@H]1CSC[C@H](c2ccc(OCc3cccc(F)c3)cc2)N1 (racemic), the log(activity) [1] was under -4.05 and the IC50 [3] was over 89.1 µM.

Compound NC(=O)C1CCC(c2ccc(OCc3ccccc3F)cc2)N1 (configuration not stated) has a log(activity) [1] of -5.4 and an IC50 [3] of 63.1 to 100 µM.

NC(=O)CN1CCOc2cc(OCc3ccccc3)ccc2C1 gave an IC50 [3] of over 79.4 µM.

With C[C@@H](C(N)=O)N1CCCC1c1ccc(OCc2ccccc2F)cc1 (some centres not stated) [listing 2 of 2 here] the “inhibition (INH)” value [2] was “Active” and the IC50 [3] was 50.1 µM.

In the case of NC(=O)[C@@H]1CC[C@H](c2ccc(OCc3ccccc3F)cn2)N1, the Selectivity ratio (Homo sapiens) is reported as 6, the log(activity) [1] is reported as -4.8 and the IC50 [2] is reported as 15.8 µM. The IC50 [3] was 63.1 µM.

In the case of C[C@@H](C(N)=O)N1CCc2cc(OCc3ccccc3F)ccc2C1, the IC50 [3] is reported as over 79.4 µM.

For N#Cc1ccccc1COc1ccc([C@H]2CC[C@@H](C(N)=O)N2)cc1, the bioavailability [6] was 39%, the clearance [7] was 37 mL/min/kg and the Kp [8] was 0.8. It also gave a fraction unbound [4] of 0.063, a fraction unbound [5] of 0.12 and a log(activity) [1] of -5.3. For the same compound, the IC50 [2] was 15.8 µM and the IC50 [3] was over 63.1 µM.

For NC(=O)[C@@H]1CC[C@H](c2ccc(OCc3cccc(F)c3)cc2)N1, the fraction unbound [4] was 0.01, the fraction unbound [5] was 0.033 and the log(activity) [1] was -5.5. The IC50 [2] was 3.16 µM and the IC50 [3] was over 100 µM.

For C[C@@H](C(N)=O)N1CCCC1c1ccc(OCc2ccccc2F)cc1 (single isomer, unassigned; isomer 2) [listing 2 of 2 here], the IC50 [3] was 39.8 µM.

Source: ChEMBL document CHEMBL4622996, “Discovery of Vixotrigine: A Novel Use-Dependent Sodium Channel Blocker for the Treatment of Trigeminal Neuralgia” (ACS Med Chem Lett, 2020)
